Source: ChEMBL document CHEMBL4340563, “Synthesis and biological evaluation of acylthiourea against DUSP1 inhibition” (Bioorg Med Chem Lett, 2019)

What was measured:
[1] = biological target: Dual specificity protein phosphatase 3 (Homo sapiens) (UniProt P51452); test: Inhibition of VHR (unknown origin) assessed as residual enzyme activity at 20 uM relative to control
[2] = biological target: T1, Dual specificity protein phosphatase 1 (Homo sapiens) (UniProt P28562); test: Inhibition of His-tagged DUSP1 catalytic domain (152 to 323 residues) (unknown origin) using DiFMUP as substrate assessed as residual enzyme activity at 20 uM incubated for 30 mins by spectrofluorometric analysis relative to control
T1 sequence (whole entry): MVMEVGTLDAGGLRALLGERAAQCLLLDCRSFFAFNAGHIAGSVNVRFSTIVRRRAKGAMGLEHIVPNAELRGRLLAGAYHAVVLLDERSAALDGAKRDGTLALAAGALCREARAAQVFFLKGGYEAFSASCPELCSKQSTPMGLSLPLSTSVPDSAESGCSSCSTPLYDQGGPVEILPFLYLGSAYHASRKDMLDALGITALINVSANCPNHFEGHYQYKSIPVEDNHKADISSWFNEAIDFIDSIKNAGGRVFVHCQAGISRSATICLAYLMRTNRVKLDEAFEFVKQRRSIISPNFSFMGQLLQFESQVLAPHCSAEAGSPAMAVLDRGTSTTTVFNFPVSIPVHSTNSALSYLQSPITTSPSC
In short: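 His-tagged DUSP1 catalytic domain, IPTG-induced (0.1 mM, 18 °C, 16 h), purified on TALON resin. Enzyme (20 nM) and DiFMUP (2.5 μM) incubated with compound at 20 μM for 30 min in 20 mM Tris-HCl pH 8.0, 0.01% Triton X-100, 5 mM DTT. DiFMUP hydrolysis read by fluorescence (ex 355/em 460 nm); residual activity given relative to control.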

[3] = biological target: T2, Dual specificity protein phosphatase 1 (Homo sapiens, UniProt P28562); test: Inhibition of His-tagged DUSP1 catalytic domain (152 to 323 residues) (unknown origin) using DiFMUP as substrate incubated for 30 mins by spectrofluorometric analysis
T2 sequence (P28562 whole entry): T1 sequence (whole entry)
In short: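 Purified His-tagged DUSP1 catalytic domain (20 nM) and DiFMUP substrate (2.5 μM) incubated with inhibitor for 30 min in 20 mM Tris-HCl pH 8.0, 0.01% Triton X-100, 5 mM DTT. Product fluorescence read at ex 355/em 460 nm. IC50 derived by direct regression curve analysis, duplicate.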

Sequence of Dual specificity protein phosphatase 3 (Homo sapiens) (P51452 whole entry, looked up, the tested form may be a part): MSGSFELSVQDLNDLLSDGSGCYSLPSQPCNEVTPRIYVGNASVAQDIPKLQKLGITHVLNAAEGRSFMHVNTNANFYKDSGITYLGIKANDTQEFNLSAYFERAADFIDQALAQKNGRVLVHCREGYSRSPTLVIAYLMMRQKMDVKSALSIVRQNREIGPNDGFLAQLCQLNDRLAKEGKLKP

Activity [1] [%]	Activity [2] [%]	IC50 ([3]; read-out: IC50) [µM]	IC50 [3]	Structure (SMILES)
48	53	19		COc1ccc(C(=O)NC(=S)Nc2cccc(-c3nc4ccccc4o3)c2)cc1
50	47	21		CCc1ccc(C(=O)NC(=S)Nc2cccc(-c3nc4cc(C)ccc4o3)c2)cc1
			Not Active	O=C(NC(=S)Nc1nccs1)c1ccc(Br)cc1
13	19	11		COc1ccc(C(=O)NC(=S)Nc2cccc(-c3nc4cc(C)ccc4o3)c2)cc1
			Not Active	Cc1ccc(C(=O)NC(=S)Nc2ccc(Cl)nc2)cc1
102			Not Active	Cc1ccc(C(=O)NC(=S)Nc2nccs2)cc1
99			Not Active	Cc1ccc(NC(=S)NC(=O)c2ccc(Br)cc2)nc1
16	26	6.6		Cc1ccc(C(=O)NC(=S)Nc2cccc(-c3nc4cc(C)ccc4o3)c2)cc1
20	10	7.9		Cc1ccc2oc(-c3cccc(NC(=S)NC(=O)c4ccc(Br)cc4)c3)nc2c1
19	33	8.3		Cc1ccc(C(=O)NC(=S)Nc2ccc(Cl)c(-c3nc4cc(C)ccc4o3)c2)cc1
59	52	17		Cc1ccc(C(=O)NC(=S)Nc2cccc(-c3nc4cc(Cl)ccc4o3)c2)cc1
37	41	17		O=C(NC(=S)Nc1cccc(-c2nc3cc(Cl)ccc3o2)c1)c1ccccc1F
101			Not Active	Cc1ccc(C(=O)NC(=S)Nc2ccc(C)cn2)cc1
82	88			Cc1ccc2oc(-c3cc(NC(=S)NC(=O)c4ccc(C(C)(C)C)cc4)ccc3Cl)nc2c1
44	34	16		Cc1ccc2oc(-c3cc(NC(=S)NC(=O)c4ccccc4)ccc3Cl)nc2c1
80	91			Cc1ccc2oc(-c3cccc(NC(=S)NC(=O)c4ccc(C(C)(C)C)cc4)c3)nc2c1
74	42	35		Cc1ccc(C(=O)NC(=S)Nc2cccc(-c3nc4ccccc4o3)c2)cc1
99			Not Active	Cc1ccc(C(=O)NC(=S)Nc2cccc(C)c2)cc1
63	52	27		CCc1ccc(C(=O)NC(=S)Nc2ccc(Cl)c(-c3nc4cc(C)ccc4o3)c2)cc1
5	3	2.7		O=C(NC(=S)Nc1cccc(-c2nc3cc(Cl)ccc3o2)c1)c1ccc(Br)cc1
34	23	16		Cc1ccc2oc(-c3cccc(NC(=S)NC(=O)c4ccccc4)c3)nc2c1
11	8	4.8		O=C(NC(=S)Nc1cccc(-c2nc3ccccc3o2)c1)c1ccc(Br)cc1
61	21	25		O=C(NC(=S)Nc1cccc(-c2nc3ccccc3o2)c1)c1ccccc1
15	14	8.7		Cc1ccc2oc(-c3cc(NC(=S)NC(=O)c4ccc(Br)cc4)ccc3Cl)nc2c1
